Assay outcomes from PubChem.
Hits are enriched below; roughly 5.3% of the tested compounds scored in any of these assays.
Mdm2 MdmX PPI: disrupts the human Mdm2-MdmX interaction | O15151+Q00987 | SaOS-2 split-luciferase Mdm2/MdmX complementation, luminescence | inhibition, % at 8 µM | 3% of 330,000 active | AID 485346;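 active means inhibition of at least 50% at 8 µM in the primary screen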
Target sequence (O15151 whole entry, looked up): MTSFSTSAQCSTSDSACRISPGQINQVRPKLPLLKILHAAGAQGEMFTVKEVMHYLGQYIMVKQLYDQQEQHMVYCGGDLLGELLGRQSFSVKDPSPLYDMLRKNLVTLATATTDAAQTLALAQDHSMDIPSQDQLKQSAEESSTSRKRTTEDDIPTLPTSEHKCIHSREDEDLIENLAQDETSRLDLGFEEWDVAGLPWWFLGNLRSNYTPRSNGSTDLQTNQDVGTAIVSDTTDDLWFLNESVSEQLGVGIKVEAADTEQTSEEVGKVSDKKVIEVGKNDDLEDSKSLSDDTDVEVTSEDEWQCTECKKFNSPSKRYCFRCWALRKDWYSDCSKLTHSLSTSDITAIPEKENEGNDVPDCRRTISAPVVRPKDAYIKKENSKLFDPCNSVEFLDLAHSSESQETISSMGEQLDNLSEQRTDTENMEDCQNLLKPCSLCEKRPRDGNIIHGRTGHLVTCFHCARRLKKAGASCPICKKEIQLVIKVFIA
Target sequence (Q00987 whole entry, looked up): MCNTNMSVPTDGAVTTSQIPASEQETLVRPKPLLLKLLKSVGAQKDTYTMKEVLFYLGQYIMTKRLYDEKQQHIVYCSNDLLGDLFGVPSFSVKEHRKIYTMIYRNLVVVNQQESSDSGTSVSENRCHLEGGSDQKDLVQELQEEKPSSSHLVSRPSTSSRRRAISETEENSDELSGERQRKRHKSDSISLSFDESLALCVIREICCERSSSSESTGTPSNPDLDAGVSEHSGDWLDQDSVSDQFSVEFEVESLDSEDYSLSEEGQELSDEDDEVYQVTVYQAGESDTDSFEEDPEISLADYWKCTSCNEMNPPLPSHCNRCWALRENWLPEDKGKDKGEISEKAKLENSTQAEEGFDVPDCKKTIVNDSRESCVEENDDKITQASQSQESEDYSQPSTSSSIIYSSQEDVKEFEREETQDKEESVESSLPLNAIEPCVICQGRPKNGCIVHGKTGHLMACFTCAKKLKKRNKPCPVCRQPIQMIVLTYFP
CSC inhib: cancer stem cell inhibition | cancer stem cell-like cells viability, luminescence | inhibition, % at 7.5 µM | 1.1% of 300,000 active; in the data active means inhibition above about 75%; tested in HMLE shEcad cells
Calb FLC: C. albicans growth modulation with fluconazole; C. albicans CaCi-2 (fluconazole-resistant clinical isolate) + fluconazole, Alamar Blue growth, 48 h; growth inhibition, % (test concentration not listed); 0.57% of 300,000 active;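 active means growth inhibition above about 58% in most replicates, limit read from the data, passing the limit was not always enough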;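 further: all wells also contain fluconazole at 8 µg/ml as a sub-toxic cotreatment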
NALP3 yeast inh: blocks the NALP3 inflammasome reconstituted in yeast; 0.39% of 330,000 active; Yeast reconstituted NLRP3/ASC/caspase-1, beta-gal luminescence, 24 h; inhibition, % at 10 µM;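 active means inhibition of 50% or more; inactive means inhibition below 50%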
Beta cell apopt: blocks beta cell apoptosis; 0.8% of 300,000 active; protection from apoptosis, % (concentration not given with the values); INS-1E cytokine-induced death, ATP luminescence, 48 h; percent of positive-control rescue, neutral wells zero;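 active means Every replicate reaches about 75%, or at least half do and their mean reaches it too, limit read from the data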;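 further: higher means more ATP so stronger rescue from cytokine killing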
T cruzi repl: blocks replication of Trypanosoma cruzi; AID 1885; 1.4% of 300,000 active; inhibition, % (concentration not given with the values); T. cruzi beta-gal in NIH3T3, luminescence, 90 h;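 active means mean inhibition across valid replicates above about 55%, limit read from the data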;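 further: signal also drops with host cell toxicity which is not excluded here; higher percent means less beta-gal luminescence so fewer parasites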
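assay system = mouse NIH/3T3 fibroblasts infected with β-gal-expressing T. cruzi Tulahuen C4 | input = 5,000 NIH/3T3 host cells per well | buffer or medium = DMEM plus 2% FBS | timing = 3 h host attachment, then at least 90 h co-culture | measured by = GalScreen luminescence, 60 min | evaluation = luminescence reflecting intracellular parasite burden, expressed as percent inhibition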
Mdm2-MdmX conf: confirmation of human Mdm2/MdmX interaction inhibitors; shares compounds with Mdm2 MdmX PPI; Mdm2-MdmX binding, luminescent assay; inhibition, % at 8 µM; 55% of 10,000 active; AID 489028; in the data active means inhibition above about 40%
FLuc counter: counter-screen for Mdm2/MdmX inhibitors: full-length luciferase; shares compounds with Mdm2 MdmX PPI; SaOS-2 full-length luciferase counterscreen, luminescence; inhibition, % at 8 µM; 77% of 6,200 active; AID 504607;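 active means mean inhibition at 8 µM reaching about 37%, which flags the compound as non-specific, limit read from the data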;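 further: p53-null SaOS-2 cells with luciferase driven by a doxycycline-inducible promoter; compound on cells about two nights before reading with doxycycline added after day one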
A number is an active result.

For CN(C)CCCN(C(=O)CCS(=O)(=O)c1ccccc1)c1nc2cc3c(cc2s1)OCO3 the results were Mdm2 MdmX PPI 66.0, CSC inhib inactive, Calb FLC inactive, NALP3 yeast inh inactive, Beta cell apopt inactive, T cruzi repl inactive, Mdm2-MdmX conf 60.6 and FLuc counter 56.1.
`C[C@@H]1CN([C@H](C)CO)C(=O)c2cc(NC(=O)Nc3ccc(C(F)(F)F)cc3)ccc2O[C@H]1CN(C)S(=O)(=O)c1ccc(Cl)cc1` gave Mdm2 MdmX PPI 84.7, CSC inhib 77.8, NALP3 yeast inh inactive, Beta cell apopt inactive and Mdm2-MdmX conf inactive.
CNCCCOc1ccc(C(C)(C)c2ccccc2)cc1 was read as Calb FLC inactive and T cruzi repl inactive.
For CN(C)CC/C=C1\c2ccc(F)cc2Sc2cc(F)c(Cl)cc21 the results were Mdm2 MdmX PPI 54.8, CSC inhib 82.7, Calb FLC inactive, NALP3 yeast inh inactive, T cruzi repl inactive and Mdm2-MdmX conf inactive.
Screening COc1ccccc1NCC(=O)N/N=C/c1c(O)ccc2ccccc12 returned Mdm2 MdmX PPI 86.7, CSC inhib inactive, Calb FLC inactive, NALP3 yeast inh inactive, Beta cell apopt 76.7, T cruzi repl inactive, Mdm2-MdmX conf 77.5 and FLuc counter inactive.
`COc1cc2sc3ccc(C#CC4(O)CCCCC4)cc3c(=O)c2cc1OC` gave Mdm2 MdmX PPI inactive, CSC inhib inactive, Calb FLC inactive, NALP3 yeast inh inactive, Beta cell apopt inactive and T cruzi repl inactive.
Screening CC1CCN(Cc2c(C(=O)N3CCc4ccccc4C3)nc3ccc(Cl)cn23)CC1 returned Mdm2 MdmX PPI inactive, CSC inhib inactive, Calb FLC inactive, NALP3 yeast inh inactive, Beta cell apopt inactive and T cruzi repl inactive.
`CCc1cc(SC#N)cc(C)c1NC(=O)CCl` gave Mdm2 MdmX PPI 80.8, CSC inhib inactive, Calb FLC inactive, NALP3 yeast inh inactive, Beta cell apopt 99.4, T cruzi repl inactive, Mdm2-MdmX conf 41.0 and FLuc counter 55.4.
O=C(NCC(O)c1ccccc1)Nc1cccs1 (centres undefined) was read as Mdm2 MdmX PPI inactive, CSC inhib inactive, Calb FLC inactive, NALP3 yeast inh inactive, Beta cell apopt inactive and T cruzi repl inactive.
`O=C(CCl)c1ccc2c(c1)CCN2C(=O)C1CCCCC1` gave Mdm2 MdmX PPI 96.6, CSC inhib inactive, Calb FLC inactive, NALP3 yeast inh inactive, Beta cell apopt inactive, T cruzi repl 89.8, Mdm2-MdmX conf 53.0 and FLuc counter 79.2.
CCn1c2ccccc2c2cc(/C=N/n3c(C)nnc3C)ccc21 was read as Mdm2 MdmX PPI 60, Calb FLC inactive, NALP3 yeast inh inactive, T cruzi repl inactive and Mdm2-MdmX conf inactive.
CCCCn1nnc(NC(=O)c2cc3ccccc3o2)n1 was read as Mdm2 MdmX PPI inactive, CSC inhib inactive, Calb FLC inactive, NALP3 yeast inh inactive, Beta cell apopt inactive and T cruzi repl inactive.
`CCc1ccccc1OCC(=O)Nc1cc(S(=O)(=O)N2CCOCC2)ccc1N1CCCCC1` gave Mdm2 MdmX PPI 52, NALP3 yeast inh inactive, Mdm2-MdmX conf 41 and FLuc counter 83.
For O=C1/C(=C/c2ccccc2F)SC(=S)N1CCC(=O)N1CCCCC1CCO (centres undefined) the results were Mdm2 MdmX PPI 61, CSC inhib inactive, Calb FLC inactive, NALP3 yeast inh inactive, T cruzi repl inactive and Mdm2-MdmX conf inactive.
`Cc1cc(C(=O)OCC(=O)NCCN2C(=O)CSC2=O)ccc1[N+](=O)[O-]` gave Mdm2 MdmX PPI inactive, CSC inhib inactive, NALP3 yeast inh inactive and Beta cell apopt inactive.
Screening CC(C)c1nc(SCC(=O)N2CCCc3ccccc32)c2c(=O)n(C)c(=O)n(C)c2n1 returned Mdm2 MdmX PPI 55, CSC inhib inactive, Calb FLC inactive, NALP3 yeast inh inactive, Beta cell apopt inactive, T cruzi repl inactive, Mdm2-MdmX conf 47 and FLuc counter 51.
Screening CC(C)(C)C1CCc2onc(C(=O)NC3CCCC3)c2C1 (centres undefined) returned Mdm2 MdmX PPI inactive, CSC inhib inactive, Calb FLC inactive, NALP3 yeast inh inactive, Beta cell apopt inactive and T cruzi repl inactive.
For O=C(C[n+]1ccc(/C=C/c2ccccc2)cc1)c1ccc2c(c1)OCCO2 the results were Mdm2 MdmX PPI 75.0, CSC inhib inactive, Calb FLC inactive, NALP3 yeast inh inactive, Beta cell apopt inactive, T cruzi repl inactive and Mdm2-MdmX conf inactive.
For COc1ccc(/C=C2\SC(=S)N(CCC(=O)N3CCCCC3CCO)C2=O)cc1 (centres undefined) the results were Mdm2 MdmX PPI inactive, CSC inhib inactive, Calb FLC inactive, NALP3 yeast inh inactive, Beta cell apopt inactive and T cruzi repl inactive.
O=C(N/N=C/c1c(O)ccc2ccccc12)c1ccc(CO)nc1 was read as Mdm2 MdmX PPI 69.0, CSC inhib 87.1, Calb FLC inactive, NALP3 yeast inh inactive, T cruzi repl inactive, Mdm2-MdmX conf 65.9 and FLuc counter 36.1.
For CN(Cc1ccccc1)C(=O)c1[nH]cnc1C(=O)NCC(=O)OC(C)(C)C the results were Mdm2 MdmX PPI inactive, CSC inhib inactive, Calb FLC inactive, NALP3 yeast inh inactive, Beta cell apopt inactive and T cruzi repl inactive.
Nc1ccc2c(c1)OC1(CCCC1)O2 was read as Mdm2 MdmX PPI 70, CSC inhib inactive, Calb FLC inactive, NALP3 yeast inh inactive, Beta cell apopt inactive, T cruzi repl inactive, Mdm2-MdmX conf 80 and FLuc counter 37.
CCC(C)NCCC(=O)Nc1ccc(Cl)c(S(=O)(=O)Nc2ccc(Cl)cc2)c1 (centres undefined) was read as Mdm2 MdmX PPI inactive, CSC inhib inactive, Calb FLC inactive, NALP3 yeast inh inactive, Beta cell apopt inactive and T cruzi repl inactive.
Screening C[C@H](CO)N1C[C@H](C)[C@@H](CN(C)S(=O)(=O)c2ccc(F)cc2)Oc2ccc(NS(=O)(=O)c3ccc(F)cc3)cc2C1=O returned Mdm2 MdmX PPI inactive, CSC inhib inactive, NALP3 yeast inh inactive and Beta cell apopt inactive.
Screening COC(=O)c1ccc(COc2ccccc2/C=C(\C#N)C(=O)Nc2c(C)cccc2C)cc1 returned Mdm2 MdmX PPI 93.4, CSC inhib 101.6, Calb FLC inactive, NALP3 yeast inh inactive, Beta cell apopt 106.9, T cruzi repl inactive, Mdm2-MdmX conf 52.9 and FLuc counter 41.8.
For COc1ccc(CC(=O)Nc2ccc(-c3noc(-c4ccc(Cl)cc4)n3)cc2)cc1 the results were Mdm2 MdmX PPI 91, CSC inhib inactive, Calb FLC inactive, NALP3 yeast inh inactive, Beta cell apopt inactive, T cruzi repl inactive and Mdm2-MdmX conf inactive.
